Measured values as given in ChEMBL document CHEMBL1821649, “Synthesis, characterization of some benzazoles bearing pyridine moiety: search for novel anticancer agents” (2011).

Test system: UO-31
Assay: Antitumor activity against human UO31 cells at 10^-5 M after 48 hrs by SRB assay
Format: functional
Conditions: UO-31, 48 h, read-out: GI
How it was run: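 Single-dose screen following the National Cancer Institute Drug Evaluation Branch protocol, run on the NCI panel of 60 human tumour cell lines covering nine cancer types. Percent growth of treated cells was recorded and reported as percentage growth inhibition (GI%). Compounds meeting preset inhibition thresholds advanced to a five-dose, 10-fold dilution series.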

SMILES: Cc1cc2nc(-c3c(N)ncc(C#N)c3-c3ccc(O)cc3)[nH]c2cc1C
- inhibition of growth at 10 µM: 33.4%
